What was measured:
U-87MG tumors = test: Fluorescence microscopy of U-87MG tumor cryosections; format: in vivo, BALB/c nu/nu mice; settings: U-87MG tumors excised 24 h after injection
Summary of the method: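 U-87MG tumors were excised 24 h after i.v. test compound or parent dye, with FITC-albumin given 5 min before sacrifice to estimate permeability. Tumors were embedded in OCT, fresh-frozen in ice-cold isopentane, and cryosectioned. Probe and FITC distribution were viewed by fluorescence stereomicroscopy.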

[1] = In vitro photoacoustic spectra and signal vs concentration in agar phantom; format: physicochemical; settings: in glucose solution 5.5% and serum; spectra 680–970 nm, step 5 nm
Summary of the method: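 Dyes were diluted in 5.5% glucose (plus 5% DMSO for the conjugate) or incubated 1 h at RT in human serum (HSA 47.8 g/L). Samples were loaded in PE-100 tubes in 2% agar phantoms and read at 21 MHz, 40 dB gain, persistence 3, 680–970 nm in 5 nm steps. Signals were normalized to diluted India ink. Peak signal was plotted against concentration and slopes (μM−1) compared. Data are mean ± SD.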

[2] = system: U-87MG tumors (high αvβ3 expression); test: In vivo photoacoustic imaging of tumor uptake, U-87MG xenograft; parameters: species or system BALB/c nu/nu mice; settings: U-87MG tumor bearing mice, n = 5/group
[3] = no reference given, cited from earlier work
[4] = Absolute fluorescence quantum yield; format: physicochemical; settings: Seronorm vs glucose solution
[5] = system: tumor, brain, lung, liver, kidneys, heart and spleen; test: Ex vivo optical imaging of harvested organs and tumors; format: in vivo, BALB/c nu/nu mice; settings: 24 h post-injection, 200 nmol i.v., harvested organs, n = 5/group
Summary of the method: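 Nude mice bearing s.c. right-flank xenografts (5 million A431 or 2 million U-87MG cells, ~14 days) received 200 nmol test compound or parent dye in 0.2 mL i.v. via the tail vein (n=5/group). At the end, FITC-albumin (100 mg/kg i.v.) was given 5 min before sacrifice. Tumor and organs were excised for optical imaging, with tumor ROIs and no background correction.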

## CC1(C)C(/C=C/C=C/C=C/C=C2\N(CCCCS(=O)(=O)O)c3ccc4ccccc4c3C2(C)C)=[N+](CCCCS(=O)(=O)[O-])c2ccc3ccccc3c21 [ICG, Indocyanine green]
U-87MG tumors
  microscopic fluorescence distribution in tumor cryosections: only a patchy and weak signal
[1]
  maximum photoacoustic peak: 800 nm
[2]; 200 nmol i.v. tail vein
  time of peak photoacoustic signal in tumor post-injection: 15 min
[2]; 200 nmol i.v.
  photoacoustic signal reduction at 60 min compared to 15 min: 70%
[3]; in human
  blood half-life: 3 to 5 min
[3]
  photostability: low photostability
  solubility in aqueous media: low solubility in aqueous media with strong tendency to form aggregates
[4]
  increase of fluorescence efficiency in Seronorm compared to glucose solution: 5 fold
[5]
  ex vivo optical imaging, organ distribution: accumulated mainly in liver and kidney

— publication PMC6086215 (Photoacoustics, 2018)
